Common to all, as to assay type: functional, cell-based
The test system of one assay is SK-N-SH. Kind of assay: Antitumour activity against human SK-N-SH cells assessed as cell growth inhibition measured after 72 hrs by SRB assay. The method, boiled down: (§1)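 Exponentially growing cells trypsinized, seeded at 5 × 10^4 cells/mL in 96-well plates, cultured overnight, then exposed to compounds for 72 h. Cells fixed with 10% TCA 1 h, stained with SRB 15 min, dye dissolved in Tris-HCl, absorbance read; 50% growth-inhibitory concentration calculated.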
For orientation: In SRB staining, fixed cells bind dye roughly in proportion to their protein.

The test system of a further assay is A549. Kind of assay: Antitumour activity against human A549 cells assessed as cell growth inhibition measured after 72 hrs by SRB assay. Particulars: A549, 72 h. Summed up: as §1
The subject of the next assay is MGC-803. Kind of assay: Antitumour activity against human MGC803 cells assessed as cell growth inhibition measured after 72 hrs by SRB assay. Particulars: MGC-803, 72 h. The method, boiled down:
as §1

In the next assay the test system is ECa-109 cell line. Kind of assay: Antitumour activity against human EC109 cells assessed as cell growth inhibition measured after 72 hrs by SRB assay. Particulars: ECa-109, 72 h. Summed up:
as §1

The subject of another assay is B16. Kind of assay: Antitumour activity against mouse B16 cells assessed as cell growth inhibition measured after 72 hrs by SRB assay. Particulars: B16, 72 h. The method, boiled down: as §1
The next assay concerns SMMC-7721. Kind of assay: Antitumour activity against human SMMC7721 cells assessed as cell growth inhibition measured after 72 hrs by SRB assay. Particulars: SMMC-7721, 72 h. Summed up: as §1

Usually IC50 stands for the concentration at which inhibition is half-maximal. Take `COc1ccc(/C=C/C(=O)c2cc3c(cc2O)CC[C@@H]2[C@@H]3CC[C@]3(C)[C@@H](O)CC[C@@H]23)cc1`: the IC50 in the assay with SK-N-SH was 18.9 µM; in the assay on A549, 8.6 µM; in the assay with MGC-803, 12.2 µM; in the assay on ECa-109 cell line, 18.2 µM; in the assay with B16, 17.4 µM; in the assay with SMMC-7721, 16.1 µM.
For `C[C@]12CC[C@@H]3c4cc(C(=O)/C=C/c5ccccc5Cl)c(O)cc4CC[C@H]3[C@@H]1CC[C@@H]2O`, the IC50 was 16.4 µM in the assay with SK-N-SH; 15.5 µM in the assay with A549; 8.3 µM in the assay on MGC-803; 13.2 µM in the assay with ECa-109 cell line; 15.9 µM with B16; 11.3 µM with SMMC-7721.
Regarding `COc1cc2c(cc1O)CC[C@@H]1[C@@H]2CC[C@]2(C)C(=O)/C(=C/c3ccccc3)C[C@@H]12`, the IC50 with SK-N-SH was found to be 22.4 µM; in the assay with A549, 19.4 µM; in the assay on MGC-803, 17.7 µM; in the assay on ECa-109 cell line it was 22.8 µM; in the assay on B16, 17.8 µM; in the assay with SMMC-7721 it was 17.2 µM.
As to `COc1cc2c(cc1O)CC[C@@H]1[C@@H]2CC[C@]2(C)C(=O)/C(=C/c3cc(OC)c(OC)c(OC)c3)C[C@@H]12`, the IC50 in the assay on SK-N-SH was 14.3 µM; in the assay with A549, 14.5 µM; in the assay on MGC-803, 18.7 µM; with ECa-109 cell line, 13.9 µM; with B16 it was 18.8 µM; with SMMC-7721, 2.8 µM.
Take `COc1ccccc1/C=C/C(=O)c1cc2c(cc1O)CC[C@@H]1[C@@H]2CC[C@]2(C)[C@@H](O)CC[C@@H]12`: the IC50 with SK-N-SH was 22.2 µM; with A549 it was 5.9 µM; in the assay with MGC-803 it was 9.8 µM; in the assay on ECa-109 cell line, 26.5 µM; in the assay with B16, 16.5 µM; in the assay on SMMC-7721, 0.6 µM.
For the compound `COc1cc2c(cc1O)CC[C@@H]1[C@@H]2CC[C@]2(C)C(=O)/C(=C/c3cc(F)cc(F)c3)C[C@@H]12`, the IC50 was 8 µM in the assay with SK-N-SH; 15 µM in the assay on A549; 10.7 µM in the assay with MGC-803; 16.2 µM in the assay on ECa-109 cell line; 14.2 µM in the assay with B16; 5.1 µM in the assay on SMMC-7721.
Regarding `C[C@]12CC[C@@H]3c4cc(C(=O)/C=C/c5ccc(Cl)cc5Cl)c(O)cc4CC[C@H]3[C@@H]1CC[C@@H]2O`, the IC50 is 22.7 µM in the assay on SK-N-SH; 13.7 µM with A549; 12.5 µM in the assay with MGC-803; 19.4 µM in the assay on ECa-109 cell line; 13.1 µM in the assay on B16; 14.5 µM in the assay on SMMC-7721.
In the case of `C[C@]12CC[C@@H]3c4cc(C(=O)/C=C/c5ccc(Cl)cc5)c(O)cc4CC[C@H]3[C@@H]1CC[C@@H]2O`, the IC50 with SK-N-SH was 15 µM; in the assay with A549, 12.1 µM; in the assay on MGC-803 it was 15.7 µM; in the assay on ECa-109 cell line it was 14 µM; in the assay on B16 it was 15.3 µM; in the assay with SMMC-7721, 44.9 µM.
Consider `C[C@]12CC[C@@H]3c4cc(C(=O)/C=C/c5cccc(Cl)c5)c(O)cc4CC[C@H]3[C@@H]1CC[C@@H]2O`, for which the IC50 with SK-N-SH amounted to 10.3 µM; with A549, 10.9 µM; in the assay on MGC-803, 8 µM; in the assay on ECa-109 cell line, 8.5 µM; with B16, 12.4 µM; with SMMC-7721, 6.3 µM.
As to `COc1cc2c(cc1O)CC[C@@H]1[C@@H]2CC[C@]2(C)C(=O)/C(=C/c3ccc(Cl)cc3Cl)C[C@@H]12`, the IC50 in the assay with SK-N-SH amounted to 17.8 µM; with A549, 15.5 µM; in the assay on MGC-803 it was 15.8 µM; in the assay on ECa-109 cell line it was 15.3 µM; in the assay with B16, 16.5 µM; in the assay with SMMC-7721, 1.7 µM.
Take `COc1cc2c(cc1O)CC[C@@H]1[C@@H]2CC[C@]2(C)C(=O)/C(=C/c3ccc(C)cc3)C[C@@H]12`: the IC50 in the assay with SK-N-SH turned out to be 20.1 µM; in the assay on A549, 53 µM; in the assay on MGC-803, 20.5 µM; in the assay with ECa-109 cell line, 22.5 µM; in the assay with B16 it was 6 µM; with SMMC-7721 it was 20.8 µM.
